In ChEMBL document CHEMBL4052583, “A Potent, Selective, and Orally Bioavailable HCV NS5A Inhibitor for Treatment of Hepatitis C Virus: (S)-1-((R)-2-(Cyclopropanecarboxamido)-2-phenylacetyl)-N-(4-phenylthiazol-2-yl)pyrrolidine-2-carboxamide” (J Med Chem, 2017):

Experiment: Oral bioavailability in Sprague-Dawley rat at 5 mg/kg after 1 to 24 hrs by HPLC-MS/MS method
Format: ADME, organism-based
Details: in vivo
Method in brief: (§1)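 Rats were dosed orally at 5 mg/kg. Tmax (h), Cmax (ng/mL), AUC (ng/mL×h) and oral bioavailability F (%) were reported.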

bioavailability [%]	SMILES
10.1	O=C(N[C@@H](C(=O)N1CCC[C@H]1C(=O)Nc1nc(-c2ccccc2)cs1)c1ccccc1)c1ccncc1
31	O=C(N[C@@H](C(=O)N1CCC[C@H]1C(=O)Nc1nc(-c2ccccc2)cs1)c1ccccc1)c1ccccc1
20.4	O=C(Nc1nc(-c2ccccc2)cs1)[C@@H]1CCCN1C(=O)[C@H](NC(=O)N1CCCC1)c1ccccc1
18.7	O=C(Nc1nc(-c2ccccc2)cs1)[C@@H]1CCCN1C(=O)[C@H](NC(=O)N1CCOCC1)c1ccccc1
45	O=C(N[C@@H](C(=O)N1CCC[C@H]1C(=O)Nc1nc(-c2ccccc2)cs1)c1ccccc1)C1CC1

Experiment: Selectivity index, ratio of CC50 for cytotoxic activity against human HuH7 cells containing HCV subgenomic replicons Ava5-EG(D4AB)SEAP to IC50 for inhibition of NS5A in HCV genotype 1b Ava5 infected in human HuH7 cells containing Ava5-EG(D4AB)SEAP subgenomic replicons
Details: not given

SMILES	Ratio CC50/EC50
O=C(N[C@@H](C(=O)N1CCC[C@H]1C(=O)Nc1nc(-c2ccccc2)cs1)c1ccccc1)C1CC1	>10000

Experiment: Cmax in Sprague-Dawley rat at 5 mg/kg, po after 1 to 24 hrs by HPLC-MS/MS method
Format: ADME, organism-based
Parameters: dose 5 mg/kg, route oral
Details: in vivo
Method in brief: as §1

Cmax [ng/mL]	SMILES
58.3	O=C(N[C@@H](C(=O)N1CCC[C@H]1C(=O)Nc1nc(-c2ccccc2)cs1)c1ccccc1)c1ccncc1
109	O=C(N[C@@H](C(=O)N1CCC[C@H]1C(=O)Nc1nc(-c2ccccc2)cs1)c1ccccc1)c1ccccc1
63.9	O=C(Nc1nc(-c2ccccc2)cs1)[C@@H]1CCCN1C(=O)[C@H](NC(=O)N1CCCC1)c1ccccc1
247	O=C(Nc1nc(-c2ccccc2)cs1)[C@@H]1CCCN1C(=O)[C@H](NC(=O)N1CCOCC1)c1ccccc1
260	O=C(N[C@@H](C(=O)N1CCC[C@H]1C(=O)Nc1nc(-c2ccccc2)cs1)c1ccccc1)C1CC1

Experiment: AUC in Sprague-Dawley rat at 5 mg/kg, po after 1 to 24 hrs by HPLC-MS/MS method
Format: ADME, organism-based
Details: in vivo
Method in brief: as §1

AUC [ng·h/mL]	SMILES
125	O=C(N[C@@H](C(=O)N1CCC[C@H]1C(=O)Nc1nc(-c2ccccc2)cs1)c1ccccc1)c1ccncc1
588	O=C(N[C@@H](C(=O)N1CCC[C@H]1C(=O)Nc1nc(-c2ccccc2)cs1)c1ccccc1)c1ccccc1
288	O=C(Nc1nc(-c2ccccc2)cs1)[C@@H]1CCCN1C(=O)[C@H](NC(=O)N1CCCC1)c1ccccc1
404	O=C(Nc1nc(-c2ccccc2)cs1)[C@@H]1CCCN1C(=O)[C@H](NC(=O)N1CCOCC1)c1ccccc1
1440	O=C(N[C@@H](C(=O)N1CCC[C@H]1C(=O)Nc1nc(-c2ccccc2)cs1)c1ccccc1)C1CC1

Experiment: Clearance in Sprague-Dawley rat at 1 mg/kg, iv after 1 to 24 hrs by HPLC-MS/MS method
Format: ADME, organism-based
Details: in vivo
Method in brief: (§2)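 Rats received a single intravenous dose of 1 mg/kg. Clearance (mL/min/kg), steady-state volume of distribution (L/kg), half-life (h) and AUC (ng/mL×h) were reported as mean ± spread.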

clearance [mL/min/kg]	SMILES
62.2	O=C(N[C@@H](C(=O)N1CCC[C@H]1C(=O)Nc1nc(-c2ccccc2)cs1)c1ccccc1)c1ccncc1
44.8	O=C(N[C@@H](C(=O)N1CCC[C@H]1C(=O)Nc1nc(-c2ccccc2)cs1)c1ccccc1)c1ccccc1
55.1	O=C(Nc1nc(-c2ccccc2)cs1)[C@@H]1CCCN1C(=O)[C@H](NC(=O)N1CCCC1)c1ccccc1
38.4	O=C(Nc1nc(-c2ccccc2)cs1)[C@@H]1CCCN1C(=O)[C@H](NC(=O)N1CCOCC1)c1ccccc1
27.1	O=C(N[C@@H](C(=O)N1CCC[C@H]1C(=O)Nc1nc(-c2ccccc2)cs1)c1ccccc1)C1CC1

Experiment: Half life in Sprague-Dawley rat at 5 mg/kg, po after 1 to 24 hrs by HPLC-MS/MS method
Format: ADME, organism-based
Details: in vivo

half-life [h]	SMILES
4.5	O=C(N[C@@H](C(=O)N1CCC[C@H]1C(=O)Nc1nc(-c2ccccc2)cs1)c1ccccc1)c1ccncc1
2.7	O=C(N[C@@H](C(=O)N1CCC[C@H]1C(=O)Nc1nc(-c2ccccc2)cs1)c1ccccc1)c1ccccc1
2.4	O=C(Nc1nc(-c2ccccc2)cs1)[C@@H]1CCCN1C(=O)[C@H](NC(=O)N1CCCC1)c1ccccc1
1.6	O=C(Nc1nc(-c2ccccc2)cs1)[C@@H]1CCCN1C(=O)[C@H](NC(=O)N1CCOCC1)c1ccccc1
2.8	O=C(N[C@@H](C(=O)N1CCC[C@H]1C(=O)Nc1nc(-c2ccccc2)cs1)c1ccccc1)C1CC1

Experiment: Cytotoxic activity against human HuH7 cells containing HCV subgenomic replicons Ava5-EG(D4AB)SEAP by MTS assay
Format: cell-based, Huh-7
Details: not given

SMILES	CC50 [nM]
O=C(N[C@@H](C(=O)N1CCC[C@H]1C(=O)Nc1nc(-c2ccccc2)cs1)c1ccccc1)c1ccncc1	> 50000
O=C(Nc1nccs1)[C@@H]1CCCN1C(=O)[C@H](NC(=O)N1CCOCC1)c1ccccc1	> 50000
C[C@@H](NC(=O)N1CCOCC1)C(=O)N1CCC[C@H]1C(=O)Nc1nc(-c2ccccc2)cs1	> 50000
O=C(N[C@@H](C(=O)N1CCC[C@H]1C(=O)Nc1nc(-c2ccccc2)cs1)c1ccccc1)C1CCCC1	> 50000
CC(=O)N[C@@H](C(=O)N1CCC[C@H]1C(=O)Nc1nc(-c2ccccc2)cs1)c1ccccc1	> 50000
O=C(NC1CC1)N[C@@H](C(=O)N1CCC[C@H]1C(=O)Nc1nc(-c2ccccc2)cs1)c1ccccc1	> 50000
O=C(Nc1nc(-c2ccccc2)cs1)[C@@H]1CCCN1C(=O)[C@H](NC(=S)Nc1ccccc1)c1ccccc1	> 50000
O=C(N[C@@H](C(=O)N1CCC[C@H]1C(=O)Nc1nc(-c2ccccc2)cs1)c1ccccc1)c1ccccc1	> 50000
O=C(Nc1nc(-c2ccccc2)cs1)[C@@H]1CCCN1C(=O)[C@H](NC(=O)N1CCCC1)c1ccccc1	> 50000
O=C(Nc1nc(-c2ccccc2)cs1)[C@@H]1CCCN1C(=O)[C@H](NC(=O)N1CCOCC1)c1ccccc1	> 50000
O=C(N[C@@H](C(=O)N1CCC[C@H]1C(=O)Nc1nc(-c2ccccc2)cs1)c1ccccc1)C1CC1	> 50000

Experiment: Inhibition of NS5A in HCV genotype 1b Ava5 infected in human HuH7 cells containing Ava5-EG(D4AB)SEAP subgenomic replicons assessed as reduction in viral replicon growth incubated for 1 day by Phospha-light assay method
Format: cell-based, Hepatitis C virus subtype 1b
Details: Hepatitis C virus, Ava5, 24 h

SMILES	EC50 [nM]
O=C(N[C@@H](C(=O)N1CCC[C@H]1C(=O)Nc1nc(-c2ccccc2)cs1)c1ccccc1)c1ccncc1	3.8
O=C(Nc1nccs1)[C@@H]1CCCN1C(=O)[C@H](NC(=O)N1CCOCC1)c1ccccc1	9650
C[C@@H](NC(=O)N1CCOCC1)C(=O)N1CCC[C@H]1C(=O)Nc1nc(-c2ccccc2)cs1	1310
O=C(N[C@@H](C(=O)N1CCC[C@H]1C(=O)Nc1nc(-c2ccccc2)cs1)c1ccccc1)C1CCCC1	13
CC(=O)N[C@@H](C(=O)N1CCC[C@H]1C(=O)Nc1nc(-c2ccccc2)cs1)c1ccccc1	16
O=C(NC1CC1)N[C@@H](C(=O)N1CCC[C@H]1C(=O)Nc1nc(-c2ccccc2)cs1)c1ccccc1	3.5
O=C(Nc1nc(-c2ccccc2)cs1)[C@@H]1CCCN1C(=O)[C@H](NC(=S)Nc1ccccc1)c1ccccc1	46
O=C(N[C@@H](C(=O)N1CCC[C@H]1C(=O)Nc1nc(-c2ccccc2)cs1)c1ccccc1)c1ccccc1	15
O=C(Nc1nc(-c2ccccc2)cs1)[C@@H]1CCCN1C(=O)[C@H](NC(=O)N1CCCC1)c1ccccc1	3.1
O=C(Nc1nc(-c2ccccc2)cs1)[C@@H]1CCCN1C(=O)[C@H](NC(=O)N1CCOCC1)c1ccccc1	0.92
O=C(N[C@@H](C(=O)N1CCC[C@H]1C(=O)Nc1nc(-c2ccccc2)cs1)c1ccccc1)C1CC1	4.6

Experiment: Half life in Sprague-Dawley rat at 1 mg/kg, iv after 1 to 24 hrs by HPLC-MS/MS method
Format: ADME, organism-based
Details: in vivo
Method in brief: as §2

half-life [h]	SMILES
0.5	O=C(N[C@@H](C(=O)N1CCC[C@H]1C(=O)Nc1nc(-c2ccccc2)cs1)c1ccccc1)c1ccncc1
2.3	O=C(N[C@@H](C(=O)N1CCC[C@H]1C(=O)Nc1nc(-c2ccccc2)cs1)c1ccccc1)c1ccccc1
0.5	O=C(Nc1nc(-c2ccccc2)cs1)[C@@H]1CCCN1C(=O)[C@H](NC(=O)N1CCCC1)c1ccccc1
0.46	O=C(Nc1nc(-c2ccccc2)cs1)[C@@H]1CCCN1C(=O)[C@H](NC(=O)N1CCOCC1)c1ccccc1
1.3	O=C(N[C@@H](C(=O)N1CCC[C@H]1C(=O)Nc1nc(-c2ccccc2)cs1)c1ccccc1)C1CC1

Experiment: Volume of distribution at steady state in Sprague-Dawley rat at 1 mg/kg, iv after 1 to 24 hrs by HPLC-MS/MS method
Format: ADME, organism-based
Details: in vivo, read-out: Vdss
Method in brief: as §2

Vd [L/kg]	SMILES
1.8	O=C(N[C@@H](C(=O)N1CCC[C@H]1C(=O)Nc1nc(-c2ccccc2)cs1)c1ccccc1)c1ccncc1
4.2	O=C(N[C@@H](C(=O)N1CCC[C@H]1C(=O)Nc1nc(-c2ccccc2)cs1)c1ccccc1)c1ccccc1
1.1	O=C(Nc1nc(-c2ccccc2)cs1)[C@@H]1CCCN1C(=O)[C@H](NC(=O)N1CCCC1)c1ccccc1
1.04	O=C(Nc1nc(-c2ccccc2)cs1)[C@@H]1CCCN1C(=O)[C@H](NC(=O)N1CCOCC1)c1ccccc1
1.32	O=C(N[C@@H](C(=O)N1CCC[C@H]1C(=O)Nc1nc(-c2ccccc2)cs1)c1ccccc1)C1CC1

Experiment: Tmax in Sprague-Dawley rat at 5 mg/kg, po after 1 to 24 hrs by HPLC-MS/MS method
Format: ADME, organism-based
Details: in vivo
Method in brief: as §1

Tmax [h]	SMILES
0.7	O=C(N[C@@H](C(=O)N1CCC[C@H]1C(=O)Nc1nc(-c2ccccc2)cs1)c1ccccc1)c1ccncc1
2.3	O=C(N[C@@H](C(=O)N1CCC[C@H]1C(=O)Nc1nc(-c2ccccc2)cs1)c1ccccc1)c1ccccc1
2.8	O=C(Nc1nc(-c2ccccc2)cs1)[C@@H]1CCCN1C(=O)[C@H](NC(=O)N1CCCC1)c1ccccc1
0.8	O=C(Nc1nc(-c2ccccc2)cs1)[C@@H]1CCCN1C(=O)[C@H](NC(=O)N1CCOCC1)c1ccccc1
0.8	O=C(N[C@@H](C(=O)N1CCC[C@H]1C(=O)Nc1nc(-c2ccccc2)cs1)c1ccccc1)C1CC1

Experiment: AUC in Sprague-Dawley rat at 1 mg/kg, iv after 1 to 24 hrs by HPLC-MS/MS method
Format: ADME, organism-based
Details: in vivo
Method in brief: as §2

AUC [ng·h/mL]	SMILES
296	O=C(N[C@@H](C(=O)N1CCC[C@H]1C(=O)Nc1nc(-c2ccccc2)cs1)c1ccccc1)c1ccncc1
367	O=C(N[C@@H](C(=O)N1CCC[C@H]1C(=O)Nc1nc(-c2ccccc2)cs1)c1ccccc1)c1ccccc1
311	O=C(Nc1nc(-c2ccccc2)cs1)[C@@H]1CCCN1C(=O)[C@H](NC(=O)N1CCCC1)c1ccccc1
436	O=C(Nc1nc(-c2ccccc2)cs1)[C@@H]1CCCN1C(=O)[C@H](NC(=O)N1CCOCC1)c1ccccc1
635	O=C(N[C@@H](C(=O)N1CCC[C@H]1C(=O)Nc1nc(-c2ccccc2)cs1)c1ccccc1)C1CC1
